Data from ChEMBL document CHEMBL4130569, “Structure Optimization of Aloperine Derivatives as HIV-1 Entry Inhibitors” (ACS Med Chem Lett, 2017).
Active and inactive are the calls of the source. The calls are words filed in the database; no cut-off is given here.

How the values were obtained:
[1] = test system: Human immunodeficiency virus 1; test: Antiviral activity against HIV1 NL4-3 infected in human MT4 cells after 3 days by luciferase reporter gene assay; assay type: functional, organism-based; details: Human immunodeficiency virus 1, NL4-3, MT4, 72 h
[2] = Cytotoxicity in human MT4 cells assessed as reduction of cell viability incubated for 3 days by CytoTox-Glo cytotoxicity assay; assay type: cell-based
Influenza A virus = test: Antiviral activity against Influenza A virus (A/Puerto Rico/8/1934(H1N1)) infected in MDCK cells assessed as inhibition of virus-induced cytopathic effect incubated for 48 hrs by Cell-titer-Glo assay; assay type: functional, organism-based
[3] = Cytotoxicity in MDCK cells assessed as reduction of cell viability incubated for 2 days by CytoTox-Glo cytotoxicity assay; assay type: cell-based, Canis lupus familiaris; details: dog
[4] = Selectivity index, ratio of EC50 for antiviral activity against influenza A virus (A/Puerto Rico/8/1934(H1N1)) infected in MDCK cells to EC50 for antiviral activity against HIV1 NL4-3 infected in human MT4 cells
[5] = Selectivity index, ratio of CC50 for human MT4 cells […] NL4-3 infected in human MT4 cells; assay type: toxicity, cell-based; details: MT4 cells and HIV1 NL4-3 infected MT4 cells, read-out: Ratio CC50/EC50
[6] = test system: Human immunodeficiency virus 1; test: Potency index, ratio of EC50 for aloperine to EC50 for test compound for antiviral activity against HIV1 NL4-3 infected in human MT4 cells after 3 days by luciferase reporter gene assay; assay type: functional
[7] = test system: Human immunodeficiency virus 1; test: Inhibition of HIV1-mediated cellular entry in HIV1 NL4-3 VPR-GFP infected human TZM-bl cells incubated for 2 hrs by confocal microscopy; assay type: functional, organism-based
Method in brief: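 TZM-bl cells were infected with NL4-3/Vpr-GFP virus, with or without test compound at 1 µM, for 2 h. Nuclei were stained with DAPI 2 h post infection, and confocal microscopy imaged GFP. Cytosolic GFP dispersal marked entry; GFP puncta marked virus arrested at the cell or endosomal membrane. Uninfected DAPI-stained cells served as background.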

[8] = target: Envelope glycoprotein gp160 (Human immunodeficiency virus 1) (UniProt Q6QLK5); test: Induction of conformational changes in HIV1 NLDH120 envelope glycoprotein gp120 transfected in COS cells assessed as increase in gp120 binding of monoclonal antibody 17b at 10 uM after 48 hrs by FACS; assay type: cell-based
Chain of Envelope glycoprotein gp160 (Human immunodeficiency virus 1) (Q6QLK5 1-814): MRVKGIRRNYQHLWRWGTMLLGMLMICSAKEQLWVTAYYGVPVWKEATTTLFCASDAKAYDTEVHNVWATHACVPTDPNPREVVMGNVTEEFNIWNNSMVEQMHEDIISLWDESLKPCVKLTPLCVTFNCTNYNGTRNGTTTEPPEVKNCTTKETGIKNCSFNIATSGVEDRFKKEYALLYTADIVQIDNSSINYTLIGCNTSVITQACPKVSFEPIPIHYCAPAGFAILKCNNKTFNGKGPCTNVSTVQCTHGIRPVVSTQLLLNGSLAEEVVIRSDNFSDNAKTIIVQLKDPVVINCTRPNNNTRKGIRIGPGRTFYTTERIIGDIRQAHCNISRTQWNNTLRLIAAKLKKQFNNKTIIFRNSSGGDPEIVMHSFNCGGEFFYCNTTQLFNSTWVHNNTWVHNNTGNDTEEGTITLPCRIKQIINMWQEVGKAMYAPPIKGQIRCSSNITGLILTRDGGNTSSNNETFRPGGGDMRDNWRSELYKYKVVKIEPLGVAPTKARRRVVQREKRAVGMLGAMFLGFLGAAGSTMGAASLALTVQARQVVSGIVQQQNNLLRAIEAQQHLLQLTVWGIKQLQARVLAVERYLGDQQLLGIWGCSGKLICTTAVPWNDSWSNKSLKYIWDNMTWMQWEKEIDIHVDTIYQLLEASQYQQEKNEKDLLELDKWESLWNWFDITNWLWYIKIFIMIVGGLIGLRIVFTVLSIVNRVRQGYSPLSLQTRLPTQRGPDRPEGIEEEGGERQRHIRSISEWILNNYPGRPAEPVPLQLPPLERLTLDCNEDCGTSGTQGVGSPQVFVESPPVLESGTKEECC

SMILES	EC50 [1]	CC50 at 72 h [2]	other results
O=C(CCc1ccc(OC(F)(F)F)cc1)NCCCCN1CCCC2=C[C@H]3C[C@H](CN4CCCC[C@H]34)[C@@H]21	> 3000 nM	> 40 µM	–
O=C(NCCCCN1CCCC2=C[C@H]3C[C@H](CN4CCCC[C@H]34)[C@@H]21)c1ccc(S(=O)(=O)C(F)(F)F)cc1	550 nM	> 40 µM	EC50 (Influenza A virus; mdck): Not Active; CC50 at 48 h [3]: > 80 µM
C1=C2CCCN[C@H]2[C@@H]2C[C@H]1[C@H]1CCCCN1C2	–	> 86 µM	CC50 at 48 h [3]: > 80 µM; Ratio EC50 [4]: 7
O=C(NCCCCN1CCCC2=C[C@H]3C[C@H](CN4CCCC[C@H]34)[C@@H]21)c1ccc(-c2ccsc2)cc1	1320 nM	21.2 µM	–
O=C(Cc1ccc(OC(F)(F)F)cc1)NCCCCN1CCC[C@H]2C[C@H]3C[C@H](CN4CCCC[C@H]34)[C@@H]21	1500 nM	> 40 µM	–
O=C(Cc1ccc(S(=O)(=O)C(F)(F)F)cc1)NCCCCN1CCC[C@@H]2C[C@H]3C[C@H](CN4CCCC[C@H]34)[C@@H]21	> 3000 nM	> 40 µM	–
O=C(NCCCCN1CCCC2=C[C@H]3C[C@H](CN4CCCC[C@H]34)[C@@H]21)C1CCC(F)(F)CC1	2440 nM	> 40 µM	–
O=C(NCCCCN1CCCC2=C[C@H]3C[C@H](CN4CCCC[C@H]34)[C@@H]21)c1ccc(C(F)(F)F)c(F)c1	2220 nM	> 40 µM	–
O=C(Cc1ccc(SC(F)(F)F)cc1)NCCCCN1CCCC2=C[C@H]3C[C@H](CN4CCCC[C@H]34)[C@@H]21	180 nM	23.8 µM	EC50 (Influenza A virus; mdck): Not Active; CC50 at 48 h [3]: 45.1 µM
O=C(Cc1ccc(Br)cc1)NCCCCN1CCCC2=C[C@H]3C[C@H](CN4CCCC[C@H]34)[C@@H]21	1320 nM	> 40 µM	–
O=C(NCCCCN1CCCC2=C[C@H]3C[C@H](CN4CCCC[C@H]34)[C@@H]21)C(=O)c1ccc(C(F)(F)F)cc1	990 nM	> 40 µM	EC50 (Influenza A virus; mdck): Not Active; CC50 at 48 h [3]: > 80 µM
O=C(Cc1ccc(C(F)(F)F)cc1)NCCCCN1CCCC2=C[C@H]3C[C@H](CN4CCCC[C@H]34)[C@@H]21	810 nM	> 40 µM	EC50 (Influenza A virus; mdck): Not Active; CC50 at 48 h [3]: > 80 µM
O=C(NCCCCN1CCCC2=C[C@H]3C[C@H](CN4CCCC[C@H]34)[C@@H]21)c1ccc(-c2cccs2)cc1	> 3000 nM	16.2 µM	–
O=C(Cc1ccc2c(c1)OCO2)NCCCCN1CCCC2=C[C@H]3C[C@H](CN4CCCC[C@H]34)[C@@H]21	> 3000 nM	> 40 µM	–
CC(C)(C)c1ccc(CC(=O)NCCCCN2CCCC3=C[C@H]4C[C@H](CN5CCCC[C@H]45)[C@@H]32)cc1	2090 nM	> 40 µM	–
O=C(NCCCCN1CCCC2=C[C@H]3C[C@H](CN4CCCC[C@H]34)[C@@H]21)c1ccc(CNS(=O)(=O)C(F)(F)F)cc1	–	> 40 µM	–

SMILES	EC50 [1]	CC50 at 72 h [2]	other results
O=C(CC1CCC(F)(F)CC1)NCCCCN1CCCC2=C[C@H]3C[C@H](CN4CCCC[C@H]34)[C@@H]21	1940 nM	> 40 µM	–
CC(C)(C)c1ccc(C(=O)NCCCCN2CCCC3=C[C@H]4C[C@H](CN5CCCC[C@H]45)[C@@H]32)cc1	2150 nM	12.9 µM	–
O=C(Cc1ccc(OC(F)(F)F)cc1)NCCCCN1CCCC2=C[C@H]3C[C@H](CN4CCCC[C@H]34)[C@@H]21	–	–	EC50 (Influenza A virus; Influenza A virus, A/Puerto Rico/8/1934(H1N1), MDCK, 48 h, read-out: EC50): 18.9 µM; CC50 at 48 h [3]: > 80 µM
O=S(=O)(Cc1ccc(OC(F)(F)F)cc1)NCCCCN1CCCC2=C[C@H]3C[C@H](CN4CCCC[C@H]34)[C@@H]21	> 3000 nM	35.7 µM	–
O=C(Cc1ccc(S(=O)(=O)C(F)(F)F)cc1)NCCCCN1CCCC2=C[C@H]3C[C@H](CN4CCCC[C@H]34)[C@@H]21	120 nM	28.8 µM	selectivity ratio [5]: 240; Ratio EC50 [6]: 15; EC50 (Influenza A virus; mdck): Not Active; CC50 at 48 h [3]: > 80 µM; inhibition [7]: Active; Activity [8]: Active
O=C(Cc1ccc(S(=O)(=O)CC(F)(F)F)cc1)NCCCCN1CCCC2=C[C@H]3C[C@H](CN4CCCC[C@H]34)[C@@H]21	> 3000 nM	> 40 µM	–
O=C(Cc1ccc([S+]([O-])C(F)(F)F)cc1)NCCCCN1CCCC2=C[C@H]3C[C@H](CN4CCCC[C@H]34)[C@@H]21 (some centres not stated)	1670 nM	> 40 µM	–
CS(=O)(=O)c1ccc(CC(=O)NCCCCN2CCCC3=C[C@H]4C[C@H](CN5CCCC[C@H]45)[C@@H]32)cc1	> 3000 nM	> 40 µM	–
O=C(Cc1ccc(S(=O)(=O)C(F)(F)F)cc1)NCCCCN1CCC[C@H]2C[C@H]3C[C@H](CN4CCCC[C@H]34)[C@@H]21	> 3000 nM	> 40 µM	–
O=C(NCCCCN1CCCC2=C[C@H]3C[C@H](CN4CCCC[C@H]34)[C@@H]21)c1ccc(C(=O)c2ccccc2)cc1	970 nM	> 40 µM	EC50 (Influenza A virus; mdck): Not Active; CC50 at 48 h [3]: 31.6 µM
O=C(NCCCCN1CCCC2=C[C@H]3C[C@H](CN4CCCC[C@H]34)[C@@H]21)c1ccc2c(c1)OCO2	> 3000 nM	> 40 µM	–
O=S(=O)(NCCCCN1CCCC2=C[C@H]3C[C@H](CN4CCCC[C@H]34)[C@@H]21)c1ccc(OC(F)(F)F)cc1	> 3000 nM	> 40 µM	–
O=C(Cc1ccc(OC(F)(F)F)cc1)NCCCCN1CCC[C@@H]2C[C@H]3C[C@H](CN4CCCC[C@H]34)[C@@H]21	2800 nM	> 40 µM	–
O=C(NCCCCN1CCCC2=C[C@H]3C[C@H](CN4CCCC[C@H]34)[C@@H]21)C1CCC(C(F)(F)F)CC1 (some centres not stated)	> 3000 nM	> 40 µM	–
O=C(NCCCCN1CCCC2=C[C@H]3C[C@H](CN4CCCC[C@H]34)[C@@H]21)c1ccc(S(=O)(=O)F)cc1	–	38.5 µM	–
